PMC4216208 (Journal of Medicinal Chemistry, 2014)
“Also recorded” adds a separate entry of the source.

Experiments:
HEK 293T/17 cells [1] = test: Mitochondrial-uncoupling assay; assay type: cell-based, human; details: 50 μM compound, TMRE staining
In short: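 HEK 293T/17 cells were trypsinised and suspended at 1−2 × 10^6 cells/mL in DMEM with 10% FBS, then given test compound (50 μM) or DMSO for 30 min at 37 °C. TMRE (~450 nM final) was added for 30 min in the dark at 37 °C. Cells were washed twice in 0.2% BSA/PBS, resuspended, and read by plate fluorescence (em 575 nm). Unstained and DMSO controls were included; mean ± sd, n = 3.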

O. volvulus L3 larvae = test: O. volvulus L3 molting inhibition; assay type: cell-based, Onchocerca volvulus
C. elegans = test: Bioaccumulation in C. elegans; assay type: in vitro ADME, Caenorhabditis elegans; details: for worm concentration as share of the dose: at 6 h, dose 2 nmol/mg worm; for accumulation in C. elegans (in words): late-stage L4 worms, 10 μM (2 nmol/mg worm), 6 h, LC-MS of homogenates
In short: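 Synchronised C. elegans grown to late L4 on E. coli OP50 at 25 °C for 40 h, water-washed, and suspended in M9 at ~5−10 worms/μL. Dosed at 10 μM final (~2 nmol/mg worm) from DMSO stock, 6 or 12 h at rt. Washed in 0.1% SDS then water, frozen, lyophilised, weighed, extracted into cold MeOH/MeCN with internal standard. Quantified by LC-ESI-MS against blank-worm calibration; mean ± sd, n = 3.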

BmCHT1 = target: T1, BmCHT1 (Brugia malayi, UniProt P29030); test: Chitinase activity assay, Brugia malayi chitinase; assay type: biochemical; details: 10 μM final concentration
T1 sequence (P29030 23-504): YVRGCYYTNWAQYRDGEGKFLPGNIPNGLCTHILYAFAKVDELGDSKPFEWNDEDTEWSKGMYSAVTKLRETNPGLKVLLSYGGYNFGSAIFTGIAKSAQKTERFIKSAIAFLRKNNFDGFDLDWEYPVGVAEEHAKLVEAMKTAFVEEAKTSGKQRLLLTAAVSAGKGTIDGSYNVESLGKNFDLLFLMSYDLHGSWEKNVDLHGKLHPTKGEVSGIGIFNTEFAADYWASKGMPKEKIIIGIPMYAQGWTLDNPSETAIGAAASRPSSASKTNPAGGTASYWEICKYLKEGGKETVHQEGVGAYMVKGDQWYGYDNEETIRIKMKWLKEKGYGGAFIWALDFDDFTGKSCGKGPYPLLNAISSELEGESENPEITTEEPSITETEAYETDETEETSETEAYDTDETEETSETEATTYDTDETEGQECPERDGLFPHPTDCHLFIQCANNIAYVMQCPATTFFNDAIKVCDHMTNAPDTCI

EhCHT1 = test: Chitinase activity assay, Entamoeba histolytica chitinase; assay type: biochemical; details: 10 μM final concentration
OvCHT1 = target: T2, OvCHT1 (Onchocerca volvulus, UniProt Q25615); test: O. volvulus chitinase; assay type: biochemical; details: for inhibition of OvCHT1 at single concentration: 10 μM final concentration, relative to control (0.5% DMSO in water)
T2 sequence (Q25615 22-497): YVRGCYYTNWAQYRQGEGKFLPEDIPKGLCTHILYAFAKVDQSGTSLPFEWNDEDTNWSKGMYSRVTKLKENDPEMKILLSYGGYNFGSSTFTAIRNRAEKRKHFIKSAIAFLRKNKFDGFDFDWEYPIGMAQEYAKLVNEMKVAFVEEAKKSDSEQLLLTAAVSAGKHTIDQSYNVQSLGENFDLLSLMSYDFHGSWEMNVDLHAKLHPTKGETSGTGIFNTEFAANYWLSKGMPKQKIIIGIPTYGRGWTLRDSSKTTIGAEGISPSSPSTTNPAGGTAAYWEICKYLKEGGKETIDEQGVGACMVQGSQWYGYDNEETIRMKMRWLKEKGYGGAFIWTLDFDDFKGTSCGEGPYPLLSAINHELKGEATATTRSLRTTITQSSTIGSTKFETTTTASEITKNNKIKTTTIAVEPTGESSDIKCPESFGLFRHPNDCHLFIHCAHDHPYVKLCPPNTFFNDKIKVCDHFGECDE

PfCHT1 = target: T3, PfCHT1 (Plasmodium falciparum, UniProt Q8I4R4); test: Chitinase activity assay, Plasmodium falciparum chitinase; assay type: biochemical; details: 10 μM final concentration
T3 sequence (Q8I4R4 29-378): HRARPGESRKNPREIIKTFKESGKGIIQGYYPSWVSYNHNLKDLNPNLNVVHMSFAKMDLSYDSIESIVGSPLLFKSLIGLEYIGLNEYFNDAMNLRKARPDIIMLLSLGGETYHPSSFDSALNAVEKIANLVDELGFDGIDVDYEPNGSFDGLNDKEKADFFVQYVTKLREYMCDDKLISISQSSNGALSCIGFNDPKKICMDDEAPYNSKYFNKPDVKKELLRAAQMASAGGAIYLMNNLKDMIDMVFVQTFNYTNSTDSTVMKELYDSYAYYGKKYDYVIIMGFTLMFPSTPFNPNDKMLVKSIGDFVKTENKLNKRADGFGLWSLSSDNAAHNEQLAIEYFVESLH

HEK 293T/17 cells [2] = test: Cell viability assay; assay type: cell-based, human; details: 1 and 10 μM, 24 h, MTS assay
In short: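 HEK 293T/17 cells (2 × 10^4) plated and held 24 h at 37 °C, then exposed to test compound at 1 and 10 μM final. Viability was read by MTS at 0.5 and 24 h after treatment.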

[3] = 10 μM, 24 h preincubation, molting assessed day 6

SMILES	mitochondrial-uncoupling (protonophoric) activity (HEK 293T/17 cells [1])	effect on O. volvulus L3 molting (O. volvulus L3 larvae; [3])	accumulation in C. elegans (in words) (C. elegans)	inhibition of BmCHT1 at single concentration (BmCHT1)	inhibition of EhCHT1 at single concentration (EhCHT1)	inhibition of OvCHT1 at single concentration (OvCHT1)	inhibition of PfCHT1 at single concentration (PfCHT1)	other results
COc1c(I)cc(I)cc1C(=O)Nc1ccc(Oc2ccccc2)cc1 [Compound 3b, 3,5-Diiodo-2-methoxy-N-(4-phenoxyphenyl)benzamide]	loss of uncoupling activity	–	–	–	–	–	–	–
COc1c(I)cc(I)cc1C(=O)Nc1ccc2ccccc2c1 [Compound 4b, 3,5-Diiodo-2-methoxy-N-(naphthalen-2-yl)benzamide]	loss of uncoupling activity; also recorded: devoid of protonophoric activity	inhibited molting	accumulated in C. elegans	–	–	–	–	effect on O. volvulus L3 molting (O. volvulus L3 larvae; 1 μM): did not show any impact on molting; worm concentration as share of the dose (C. elegans): less than 50%
O=C(Nc1ccc(Oc2ccccc2)cc1)c1cc(I)cc(I)c1O [Compound 3a, 2-Hydroxy-3,5-diiodo-N-(4-phenoxyphenyl)benzamide]	mitochondrial-uncoupling activity	–	–	–	–	–	–	–
O=C(Nc1ccc(Oc2ccc(Cl)cc2)cc1)c1cc(I)cc(I)c1 [Compound 3j, N-(4-(4-Chlorophenoxy)phenyl)-3,5-diiodobenzamide]	loss of uncoupling activity; also recorded: devoid of protonophoric activity	–	accumulated in C. elegans	sparing	sparing	complete inhibition	sparing	–
COc1c(I)cc(I)cc1C(=O)O [Compound 6b, 3,5-Diiodo-2-methoxybenzoic Acid]	neither an OvCHT1 inhibitor nor a protonophore	no inhibition on molting	–	–	–	–	–	OvCHT1 inhibitor or not (in words) (OvCHT1): neither an OvCHT1 inhibitor nor a protonophore
O=C(Nc1ccc2ccccc2c1)c1cc(I)cc(I)c1O [Compound 4a, 2-Hydroxy-3,5-diiodo-N-(naphthalen-2-yl)benzamide]	mitochondrial-uncoupling activity	completely abolished molting	accumulated in C. elegans	–	–	–	–	inhibition at 1 µM (O. volvulus L3 larvae; Onchocerca volvulus, read-out: inhibition of O. volvulus L3 molting): ≤ 84%; effect on cell viability of HEK 293T/17 cells (HEK 293T/17 cells [2]): no considerable effect on cell viability; worm concentration as share of the dose (C. elegans): less than 50%
O=C(Nc1ccc(Oc2ccc(Cl)cc2)c(Cl)c1)c1cc(I)cc(I)c1O [Compound 3m, rafoxanide, reference compound]	good mitochondrial-uncoupling activity	completely abolished molting	accumulated in C. elegans	sparing	sparing	complete inhibition	sparing	inhibition of O. volvulus L3 molting (O. volvulus L3 larvae; 1 μM, 24 h preincubation, molting assessed day 6): up to 84%; effect on cell viability of HEK 293T/17 cells (HEK 293T/17 cells [2]): no considerable effect on cell viability; worm level as share of the initial dose (C. elegans; at 6 and 12 h, initial dose 2 nmol/mg worm): > 75%
O=C(Nc1ccc2ccccc2c1)c1cc(I)cc(I)c1 [Compound 4c, 3,5-Diiodo-N-(naphthalen-2-yl)benzamide]	loss of uncoupling activity	–	–	–	–	–	–	–
O=C(Nc1ccc(-c2ccc(Cl)cc2)cc1)c1cc(I)cc(I)c1O [Compound 5c, N-(4′-Chloro-[1,1′-biphenyl]-4-yl)-2-hydroxy-3,5-diiodobenzamide]	–	–	accumulated in C. elegans	sparing	sparing	complete inhibition	sparing	–
COc1c(I)cc(I)cc1C(=O)Nc1ccc(Oc2ccc(Cl)cc2)cc1 [Compound 3i, N-(4-(4-Chlorophenoxy)phenyl)-3,5-diiodo-2-methoxybenzamide]	loss of uncoupling activity; also recorded: devoid of protonophoric activity	only marginal inhibition	accumulated in C. elegans	sparing	sparing	complete inhibition	sparing	effect on O. volvulus L3 molting (O. volvulus L3 larvae; 100 μM): completely hindered L3 molting
O=C(Nc1ccc(-c2ccccc2)cc1)c1cc(I)cc(I)c1O [Compound 5a, N-([1,1′-Biphenyl]-4-yl)-2-hydroxy-3,5-diiodobenzamide]	–	–	accumulated in C. elegans	sparing	sparing	complete inhibition	sparing	–
O=C(Nc1ccc(Oc2ccccc2)cc1)c1cc(I)cc(I)c1 [Compound 3e, 3,5-Diiodo-N-(4-phenoxyphenyl)benzamide]	loss of uncoupling activity	–	–	–	–	–	–	–
N#CC(C#N)=NNc1cccc(Cl)c1 [CCCP, carbonyl cyanide m-chlorophenyl hydrazone, reference compound]	a protonophore only	fully inhibited the molting	accumulated in C. elegans	–	–	–	–	effect on O. volvulus L3 molting (O. volvulus L3 larvae; 1 μM): did not show any impact on molting
CN(C(=O)c1cc(I)cc(I)c1O)c1ccc(Oc2ccccc2)cc1 [Compound 3c, 2-Hydroxy-3,5-diiodo-N-methyl-N-(4-phenoxyphenyl)benzamide]	eradicated protonophoric activity	–	–	–	–	–	–	–
COc1c(I)cc(I)cc1C(=O)N(C)c1ccc(Oc2ccccc2)cc1 [Compound 3d, 3,5-Diiodo-2-methoxy-N-methyl-N-(4-phenoxyphenyl)benzamide]	loss of uncoupling activity	–	–	–	–	–	–	–
